From PubChem
A selection: hits, their analogues and other compounds. The true share with any hit is near 2%.
Xi reactivation – activators of X-chromosome reactivation in mouse fibroblasts; XiGFP mouse fibroblasts, % GFP-positive cells imaging, 3 d; cells co-treated with 5-aza-dC sensitizer; scaled so ellipticine positive control = 100%; activation, % at 7.58 µM; 0.055% of 360,000 active;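 active = mean normalized replicate activation at least 10% and every replicate at or above 10%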;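 note: 0% = median of on-plate neutral control wells and 100% = ellipticine 6 µM median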
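System: SV40-immortalized XiGFP fibroblast cells, line 68-5-11 / Incubation: 3-day compound exposure, then 15 min fixation at room temperature / Compound: single concentration per compound, delivered by pin transfer / Buffer or medium: DMEM plus 5-aza-dC sensitizer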
S100A4 MyoIIA – inhibitors of human S100A4 binding to myosin IIA peptide; P26447; S100A4/TAMRA-MyoIIA peptide fluorescence polarization; inhibition, % at 10.7 µM; 0.14% of 360,000 active; AID 652163;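 active = mean inhibition of at least 70% across replicates, with every replicate also reaching that level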
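Material: S100A4 monomer protein | Medium: HEPES pH 7.2 with CaCl2, KCl, NaCl, DTT, Triton | Reagent: Labelled myosin peptide probe, 5 nM | Doses: One dose per compound | Times: 5 min incubation before reading | Benchmarks: Neutral control DMSO, positive control TFP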
E-sel inducer – induces E-selectin expression in human endothelial cells; HUVEC E-selectin immunofluorescence imaging; normalized: neutral wells 0, TNF-alpha wells 100; 0.37% of 260,000 active; activation, % at 7.58 µM; AID 686992; P16581;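 active = mean E-selectin-positive cell signal at least 10% of the positive control, reached in at least 60% of replicates, without over 20% cell loss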
Target sequence (P16581 whole entry, looked up): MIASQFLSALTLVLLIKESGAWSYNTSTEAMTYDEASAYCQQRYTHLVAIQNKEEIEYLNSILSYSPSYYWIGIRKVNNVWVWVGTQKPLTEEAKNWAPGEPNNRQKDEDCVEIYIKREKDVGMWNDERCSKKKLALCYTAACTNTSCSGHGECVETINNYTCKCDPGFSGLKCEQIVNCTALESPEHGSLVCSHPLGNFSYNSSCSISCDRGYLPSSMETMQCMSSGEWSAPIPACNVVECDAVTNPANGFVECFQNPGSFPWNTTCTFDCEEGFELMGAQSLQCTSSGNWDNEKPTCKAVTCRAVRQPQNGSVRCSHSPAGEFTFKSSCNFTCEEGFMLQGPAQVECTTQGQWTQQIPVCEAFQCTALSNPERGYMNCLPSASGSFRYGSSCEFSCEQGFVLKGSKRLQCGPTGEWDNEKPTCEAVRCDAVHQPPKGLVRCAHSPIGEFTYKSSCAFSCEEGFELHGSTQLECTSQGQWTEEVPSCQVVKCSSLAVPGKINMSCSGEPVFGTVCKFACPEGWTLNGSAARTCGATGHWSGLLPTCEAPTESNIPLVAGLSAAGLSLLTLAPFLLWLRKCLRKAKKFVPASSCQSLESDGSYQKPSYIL
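System: HUVEC, human umbilical vein endothelial cells; quantity: 3,000 cells/well; buffer or medium: EGM-2 medium, gelatin-coated wells; dosing: single-point compound dose; detection: immunofluorescence imaging; evaluation: % PE-positive cells; benchmarks: TNF-alpha, DMSO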
DENV2 CPE – DENV2-induced cell death inhibition; DENV2-infected cells, cytopathic effect rescue, plate reader; CPE inhibition, % at 9.99 µM; 1.7% of 350,000 active; in the data active = CPE inhibition above about 20%, passing the limit was not always enough; tested in BHK-21 cells;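 note: 0% = median of neutral control wells and 100% = median of positive control wells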
* marks the source's active call; other numbers are inactive results; . = not tested or not shown; ! = not confirmed by another sample.

SMILES	Xi reactivation	S100A4 MyoIIA	E-sel inducer	DENV2 CPE
C[C@H]1CN([C@@H](C)CO)C(=O)c2cc(C#CC3CCCCC3)cnc2O[C@H]1CN(C)S(=O)(=O)c1ccc(F)cc1	-1	37	1	72*!
Cc1[nH]oc(=O)c1N=Nc1c(Cl)cccc1Cl	0	.	.	.
C[C@@H]1CN([C@H](C)CO)C(=O)c2cccc(NS(=O)(=O)c3cn(C)cn3)c2O[C@@H]1CN(C)Cc1ccc(Cl)c(Cl)c1	0	-2	67*	-1
COc1ccc2c3c(n(C)c2c1)[C@H](CO)N(Cc1ccncc1)CC31CCN(C(=O)Cc2ccncc2)CC1	0	3	0	77*
CCc1nc2ccc(C(=O)N3CCN(c4cccc(C)c4C)CC3)cc2nc1CC	0	0	0	-4
O=C1NC[C@@H](CCCCN2CCN(CCc3ccc(O)cc3)C(=O)C2=O)N(Cc2ccccc2)C1=O	0	-2	.	87*
CC(C)CC(NC(=O)OC(C)(C)C)c1cn([C@@H](CCC(=O)OC(C)(C)C)C(=O)N2CCN(C(=O)OC(C)(C)C)CC2)nn1 (stereo partly drawn)	0	2	0	10
O=C(CCNC(=O)c1ccc(Br)cc1)NCCCN1CCCC1=O	0	4	1	2
COc1ccc(S(=O)(=O)N(C)C[C@H]2Oc3c(NC(=O)CCCCCC(=O)Nc4ccccc4N)cccc3C(=O)N([C@@H](C)CO)C[C@@H]2C)cc1	0	-1	0	32*
O=C(C[C@@H]1C[C@H]2c3cc(NC(=O)Cc4ccncc4)ccc3O[C@H]2[C@@H](CO)O1)NCCN1CCCCC1	0	1	0	35*
CCCCN(C(=O)c1cc(-c2ccco2)nc2ccccc12)c1c(N)n(CCCC)c(=O)[nH]c1=O	0	1	.	109*
C[C@H]1CN([C@@H](C)CO)C(=O)c2cc(NC(=O)C3CC3)ccc2O[C@H]1CN(C)S(=O)(=O)c1cccs1	-1	-6	1	36*
C(=C\c1ccc(C2[C@H]3CNC[C@@H]2N3Cc2ccc3c(c2)OCO3)cc1)/c1ccccc1 (stereo partly drawn)	0	-13	0	4
CC(=O)NCCNc1nc(NCc2cccs2)nc2ccsc12	0	23	0	71*
C[C@@H]1CCCCO[C@@H](CN(C)C(=O)Nc2ccc(F)cc2)[C@H](C)CN([C@H](C)CO)C(=O)c2cc(NS(=O)(=O)c3cccs3)ccc2O1	0	-11	0	-12
Cc1ccc(C(=O)c2oc3ccccc3c2NC(=O)c2cc(-c3ccccc3O)n[nH]2)cc1	23*	.	.	.
CC(C)(C)c1cc(CCC(=O)NCc2cccnc2)cc(C(C)(C)C)c1O	0	6	0	2
COc1cc(OC)cc(C(=O)NNC(=O)CCCOc2ccccc2)c1	0	3	.	3
COCC(=O)N(C)C[C@@H]1Oc2cc(C#Cc3cccnc3)ccc2S(=O)(=O)N([C@@H](C)CO)C[C@@H]1C	0	2	0	-1
C[C@@H]1CN([C@H](C)CO)C(=O)Cc2cc(NC(=O)Nc3ccc(F)cc3)ccc2O[C@@H]1CN(C)Cc1ccncc1	0	-3	44*	1
COCC(=O)N(C)C[C@@H]1Oc2ncc(C#CC3(O)CCCC3)cc2C(=O)N([C@@H](C)CO)C[C@H]1C	-1	8	-1	41*
CCOC(=O)N1CCC(NCCNC(=O)c2ccc(F)c(F)c2)CC1	0	17	0	21*
CN(C)C(=O)c1cccc(-c2ccccc2[C@H]2[C@H](C#N)N(C(=O)C3CC3)[C@H]2CO)c1	0	-8	0	6
c1ccc(-n2ncc3c(NCc4ccccn4)ncnc32)cc1	.	2	.	1
C[C@H](O)C#Cc1ccc2c(c1)O[C@H](CN(C)C(=O)CN(C)C)[C@@H](C)CN([C@H](C)CO)S2(=O)=O	1	2	0	24*
C[C@@H]1CN([C@@H](C)CO)C(=O)c2cccc(NS(=O)(=O)c3cn(C)cn3)c2O[C@H]1CN(C)CC1CCCCC1	-1	-2	1	33*
Cn1c(=O)[nH]c2c(cnn2C)c1=O	0	-22	0	-7
CCCNC(=O)N1CC(=O)N2[C@H](CO)[C@@H](c3ccc(C#Cc4ccccc4)cc3)[C@@H]2C1	0	.	.	.
